# Measurements pooled from the literature.
# Compare with care: the assays were run in different laboratories.
# ABL1 F317L phosphorylated: Tyrosine-protein kinase ABL1, phosphorylated (ABL1, Homo sapiens, UniProt P00519, F317L)
# ABL1 H396P non-phosphorylated: Tyrosine-protein kinase ABL1, non-phosphorylated (ABL1, Homo sapiens, UniProt P00519, H396P)
# ABL1 Y253F phosphorylated: Tyrosine-protein kinase ABL1, phosphorylated (ABL1, Homo sapiens, UniProt P00519, Y253F)
# ABL1 M351T phosphorylated: Tyrosine-protein kinase ABL1, phosphorylated (ABL1, Homo sapiens, UniProt P00519, M351T)
# ABL1 M351T: Tyrosine-protein kinase ABL1 (ABL1, Homo sapiens, UniProt P00519, M351T)
# ABL1 F317I phosphorylated: Tyrosine-protein kinase ABL1, phosphorylated (ABL1, Homo sapiens, UniProt P00519, F317I)
# ABL1 T315I non-phosphorylated: Tyrosine-protein kinase ABL1, non-phosphorylated (ABL1, Homo sapiens, UniProt P00519, T315I)
# ABL1 H396P phosphorylated: Tyrosine-protein kinase ABL1, phosphorylated (ABL1, Homo sapiens, UniProt P00519, H396P)
# ABL1 Q252H non-phosphorylated: Tyrosine-protein kinase ABL1, non-phosphorylated (ABL1, Homo sapiens, UniProt P00519, Q252H)
# ABL1 T315I phosphorylated: Tyrosine-protein kinase ABL1, phosphorylated (ABL1, Homo sapiens, UniProt P00519, T315I)
SMILES,target,assay,setting,remaining binding
C[C@H](c1ccc(F)cc1)N(Cc1cccc(C(=O)O)c1)C(=O)c1cnc2ccccc2c1,ABL1 F317L phosphorylated,"cell-free assay, competition with immobilised ligand",1 µM,99%
COc1ccnn2ncc(-c3ccnc(N(C)C)n3)c12,"Tyrosine-protein kinase ABL1 (ABL1, Homo sapiens, UniProt P00519, Y253F)",binding,1 µM,79%
CN([C@@H]1CCc2c(CC(=O)O)c3ccccc3n2C1)S(=O)(=O)c1ccc(F)cc1,ABL1 H396P non-phosphorylated,"cell-free assay, competition with immobilised ligand",1 µM,100%
O=C(NCC1CCOCC1)c1n[nH]cc1NC(=O)c1c(F)cccc1F,ABL1 Y253F phosphorylated,"binding, competition with immobilised ligand",1 µM,86%
Cc1cnn2ncc(-c3ccnc(N(C)C)n3)c2c1,"Tyrosine-protein kinase ABL1 (ABL1, Homo sapiens, UniProt P00519, E255K)",binding,1 µM,100%
O=C(c1ccc(Nc2ncc(Cl)c(-c3cc4ccccc4s3)n2)cc1)N1CCC(N2CCCC2)CC1,ABL1 M351T phosphorylated,"binding, competition with immobilised ligand",1 µM,12%
O=C1NC(c2ccccn2)Sc2ccccc21 (stereo not shown),"Tyrosine-protein kinase ABL1, phosphorylated (ABL1, Homo sapiens, UniProt P00519, E255K)","binding, competition with immobilised ligand",1 µM,77%
CN(CCCC(F)(F)F)c1nccc(-c2cnn3ncccc23)n1,ABL1 M351T,binding,1 µM,100%
O=C(NCCCN1CCOCC1)c1ccc(Nc2ncc(Cl)c(-c3ccc(Cl)s3)n2)cc1,ABL1 F317I phosphorylated,"binding, competition with immobilised ligand",1 µM,99%
C[C@H]1CCN(c2nccc(-c3cnn4ncccc34)n2)C1,"Tyrosine-protein kinase ABL1, non-phosphorylated (ABL1, Homo sapiens, UniProt P00519)",binding,1 µM,86%
c1cncc(-c2cccc(Nc3nccc(NC4CCCCC4)n3)c2)c1,ABL1 T315I non-phosphorylated,"binding, competition with immobilised ligand",10 µM,79%
COc1cnc(Nc2cccc(S(N)(=O)=O)c2)nc1N1CCN(c2ccccc2)CC1,ABL1 F317I phosphorylated,"binding, competition with immobilised ligand",1 µM,98%
COc1ncc2cc3ccccc3nc2c1C#N,ABL1 H396P phosphorylated,"cell-free assay, competition with immobilised ligand",5 µM,97%
N[C@H]1CCN(c2nccc(-c3cnn4ncccc34)n2)C1,ABL1 M351T,binding,1 µM,100%
O=C(NCCCN1CCOCC1)c1ccc(Nc2nccc(-c3cc4ccccc4s3)n2)cc1,ABL1 H396P phosphorylated,"binding, competition with immobilised ligand",1 µM,61%
O=C(NCc1ncc(C(F)(F)F)cc1Cl)c1ccc2c(c1)C1(CCS(=O)(=O)CC1)[C@@H](C1CC1)N2S(=O)(=O)c1ccc(F)cc1,ABL1 Q252H non-phosphorylated,"cell-free assay, competition with immobilised ligand",1 µM,100%
Cc1cnc(Nc2ccc(C(=O)N3CCC(N4CCCC4)CC3)cc2)nc1-c1cc2ccccc2s1,ABL1 T315I phosphorylated,"binding, competition with immobilised ligand",1 µM,2.1%
CC(C)CC(=O)N1CCc2nc(-c3ccc(Br)cc3)nc(N(C)Cc3ccccc3)c2C1,ABL1 H396P non-phosphorylated,"cell-free assay, competition with immobilised ligand",0.1 µM,68%
C=CC(=O)N1CCC(C(=O)NCC(=O)N2CCN(c3nc(-c4cnc(N)nc4C(F)F)nc(N4CCOCC4)n3)CC2)CC1,ABL1 T315I phosphorylated,"binding, competition with immobilised ligand",1 µM,82%
O=C(c1ccc(Nc2ncc(Cl)c(-c3ccc(Cl)s3)n2)cc1)N1CCC(N2CCCC2)CC1,"Tyrosine-protein kinase ABL1, non-phosphorylated (ABL1, Homo sapiens, UniProt P00519, F317I)","binding, competition with immobilised ligand",1 µM,97%
CCN1CCN(Cc2ccc(C(=O)Nc3ccc(C)c(Oc4ccc5c(c4)CC(=O)N5)c3)cc2C(F)(F)F)CC1,ABL1 H396P phosphorylated,"binding, competition with immobilised ligand",1 µM,62%
O=C(N1CCS(=O)(=O)CC1)N1C[C@H](c2ccc(OC(F)(F)F)cc2)C[C@H](c2nc(C3CC3)no2)C1,ABL1 T315I phosphorylated,"cell-free assay, competition with immobilised ligand",1 µM,100%
c1cnn2ncc(-c3ccnc(N4CCC45COC5)n3)c2c1,"Tyrosine-protein kinase ABL1 (ABL1, Homo sapiens, UniProt P00519, T315I)",binding,1 µM,64%
C[C@@H]1CN(c2cc(-c3nn(C)c4ccc(OC5(C)CC5)cc34)ncn2)C[C@H](C)O1,ABL1 T315I non-phosphorylated,"cell-free assay, competition with immobilised ligand",1 µM,73%
C[C@@H](c1ccc(-n2cnc3c(N)ncnc32)cc1)N1CCc2nn(C)c(Cc3ccccc3)c2C1=O,ABL1 F317L phosphorylated,"binding, competition with immobilised ligand",0.1 µM,49%
O=C(Nc1c[nH]nc1C(=O)NC1CCNCC1)c1cc(F)cc(F)c1,ABL1 H396P non-phosphorylated,"binding, competition with immobilised ligand",1 µM,90%
Nc1ncc2c(n1)-c1c([nH]c3ccc(C#CC4CC4)cc13)CCCC2,ABL1 H396P non-phosphorylated,"binding, competition with immobilised ligand",1 µM,93%
CNC(=O)[C@@H]1CC[C@@H](n2c(-c3ccc4cnccc4c3)nc3ccc(C(=O)NCc4cccc(C(N)=O)c4)cc32)C1,ABL1 Q252H non-phosphorylated,"binding, competition with immobilised ligand",1 µM,87%
O=C(Nc1cccnn1)N1CC(C/C=C/c2cncc(Oc3ccc(C(F)(F)F)cn3)n2)C1,ABL1 F317I phosphorylated,"cell-free assay, competition with immobilised ligand",1 µM,67%
COc1cnc(Nc2cccc(S(N)(=O)=O)c2)nc1N1CCN(c2ccccc2)C(=O)C1,ABL1 M351T phosphorylated,"binding, competition with immobilised ligand",1 µM,84%
O=C(c1ccc(Nc2nccc(-c3cc4ccccc4s3)n2)cc1)N1CCC(N2CCCC2)CC1,ABL1 Y253F phosphorylated,"binding, competition with immobilised ligand",1 µM,6.2%
